Key:
Mus musculus [1] = assay: (§1) In vivo antinociceptive activity expressed as ED50 administered perorally for tail pressure test; conditions: po
Mus musculus [2] = assay: In vivo antinociceptive activity expressed as ED50 administered perorally for tail pressure test in mice; conditions: po
[3] = Ratio of ED50 value administered subcutaneously to that of perorally.; format: functional
Summary of the method: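 Mouse tail pressure test ED50 values obtained after sc and po dosing by Litchfield–Wilcoxon at peak activity. The sc ED50 divided by the po ED50 is expressed as a percentage.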

Mus musculus [4] = assay: as §1; conditions: po; remark: listed apart in the source

SMILES: CN1CC[C@]23c4c5ccc(O)c4O[C@H]2[C@@H](O)C=C[C@H]3[C@H]1C5 [MORPHINE]
- ED50 (Mus musculus [1]): 1.7 mg/kg
- ED50 (Mus musculus [2]): 3.3 mg/kg
- Ratio [3]: 15
- ED50 (Mus musculus [4]): 15 mg/kg

— ChEMBL document CHEMBL1135567, “Synthesis and structure-activity relationships of an orally available and long-acting analgesic peptide, N(alpha)-amidino-Tyr-D-Arg-Phe-MebetaAla-OH (ADAMB)” (J Med Chem, 2002)
